Experimental data pooled from the literature.
Protocols differ between the studies behind these lines.
Target: MAP kinase-interacting serine/threonine-protein kinase 2 (MKNK2, Homo sapiens, UniProt Q9HBH9)

| Structure (SMILES) | effect on | action | method | tested at | measurement | value |
| --- | --- | --- | --- | --- | --- | --- |
| Oc1cccc(-c2nc(N3CCOCC3)c3oc4ncccc4c3n2)c1 | enzyme activity | inhibitor | – | 10 µM | remaining activity | 90% |
| CCCOc1ccc(OC)c(F)c1C(=O)c1ccc(C(=O)N[C@@H]2CNC[C@H]2NC(=O)c2ccc3[nH]ncc3c2)cc1 | enzyme activity | inhibitor | – | 10 µM | remaining activity | 67% |
| CC(=O)C1=C(O)C=C2Oc3c(C(N)=O)c(O)cc(O)c3[C@]2(C)C1=O | enzyme activity | inhibitor | radiometric | 10 µM | activity vs control | 0% |
| CSc1nc(C)c(-c2ccnc(Nc3ccc(N4CCOCC4)cc3)c2)[nH]1 | enzyme activity | inhibitor | – | 10 µM | inhibition | 94.9% |
| FC(F)(F)Oc1cccc(-c2cnc3ccc(-c4ccncc4)nn23)c1 | enzyme activity | inhibitor | radiometric | 1 µM | activity vs control | 66% |
| CS(=O)(=O)Nc1cccc(-c2csc(NC(=O)CSc3nc4nccnc4c(=O)n3CCc3ccccc3)n2)c1 | enzyme activity | inhibitor | – | 10 µM | inhibition | -10% |
| CC(C)c1ccc(NC(=O)c2cccs2)c(-c2nc3ccccc3[nH]c2=O)c1 | enzyme activity | inhibitor | – | 1 µM | activity vs control | 97% |
| CCC(=O)N[C@H]1CC[C@@H](C(=O)N(C)c2ccc(-c3nc4ccccc4o3)cc2)C1 | cell-free assay | – | competition with immobilised ligand | 1 µM | remaining binding | 100% |
| COc1cc2c(Nc3ccc(Br)cc3F)ncnc2cc1OCC1CCN(C)CC1 | cell-free assay | – | – | 0.5 µM | remaining signal | 86.9% |
| O=C(N[C@H]1CCCCC/C=C\C2C[C@@]2(C(=O)O)NC(=O)[C@@H]2C[C@@H](Oc3ccncc3)CN2C1=O)OC1CCCC1 (some centres unmarked) | binding | – | competition with immobilised ligand | 1 µM | remaining binding | 75% |
| CNC(=O)c1cc(Oc2ccc(NC(=O)Nc3ccc(Cl)c(C(F)(F)F)c3)cc2)ccn1 | enzyme activity | inhibitor | – | 0.3 µM | inhibition | 61% |
| Nc1ncnc2occ(-c3ccc(NC(=O)Nc4cc(C(F)(F)F)ccc4F)cc3)c12 | cell-free assay | inhibitor | – | 20 µM | remaining signal | 0% |
| CS(=O)(=O)N1CCCC(NC(=O)[C@H](CCC2CCCCC2)NC(=O)c2ccc(CNC(=O)c3cnc4ccccn34)cc2)C1 (some centres unmarked) | cell-free assay | – | competition with immobilised ligand | 0.1 µM | remaining binding | 84% |
| O=C(Nc1cnn(-c2csc(C(=O)NC3COC3)c2)c1)Nc1ccccc1Cl | enzyme activity | inhibitor | – | 5 µM | remaining activity | 99.3% |
| Cc1ccc(Nc2nccc(N(C)c3ccc4c(C)n(C)nc4c3)n2)cc1S(N)(=O)=O | enzyme activity | inhibitor | – | 0.3 µM | inhibition | 3% |
| CC(C)(C)c1nc(-c2cccc(NS(=O)(=O)c3c(F)cccc3F)c2F)c(-c2ccnc(N)n2)s1 | enzyme activity | inhibitor | radiometric | 1 µM | remaining activity | 63% |

| Structure (SMILES) | effect on | action | method | tested at | measurement | value |
| --- | --- | --- | --- | --- | --- | --- |
| N#CCCc1ccc2c(c1)-c1[nH]c3ccc([N+](=O)[O-])cc3c1CC(=O)N2 | cell-free assay | – | – | 0.5 µM | remaining signal | 87.7% |
| CN([C@@H]1CCc2c(CC(=O)O)c3ccccc3n2C1)S(=O)(=O)c1ccc(F)cc1 | cell-free assay | – | competition with immobilised ligand | 1 µM | remaining binding | 100% |
| Cn1c(=O)n(-c2ccc(C(C)(C)C#N)cc2)c2c3cc(-c4cnc5ccccc5c4)ccc3ncc21 | enzyme activity | inhibitor | – | 10 µM | remaining activity | 94% |
| Nc1nc(NC2CCCCC2)sc1C(=O)c1ccccc1 | enzyme activity | inhibitor | – | 10 µM | remaining activity | 94% |
| O=C(NCc1ncc(C(F)(F)F)cc1Cl)c1ccc2c(c1)C1(CCS(=O)(=O)CC1)[C@@H](C1CC1)N2S(=O)(=O)c1ccc(F)cc1 | cell-free assay | – | competition with immobilised ligand | 1 µM | remaining binding | 76% |
| O=C(Nc1cnn(-c2csc(C(=O)NC3COC3)c2)c1)Nc1c(F)cccc1Cl | enzyme activity | inhibitor | – | 5 µM | remaining activity | 90.8% |
| CCN(CC)CCNC(=O)c1c(C)[nH]c(/C=C2\C(=O)Nc3ccc(F)cc32)c1C | enzyme activity | inhibitor | – | 10 µM | inhibition | 6% |
| COc1cc(Nc2cnc(C#N)c(O[C@H](C)CN(C)C)n2)ncc1-c1cnn(C)c1 | enzyme activity | inhibitor | radiometric | 1 µM | remaining activity | 98% |
| O=C1NC(=O)c2cc(Nc3ccc(F)cc3)c(Nc3ccc(F)cc3)cc21 | cell-free assay | – | – | 0.5 µM | remaining signal | 101% |
| C[C@@H]1CN(c2cc(-c3nn(C)c4ccc(OC5(C)CC5)cc34)ncn2)C[C@H](C)O1 | cell-free assay | – | competition with immobilised ligand | 1 µM | remaining binding | 67% |
| Cc1ccc(C(=O)Nc2ccc(CN3CCN(C)CC3)c(C(F)(F)F)c2)cc1C#Cc1cnc2cccnn12 | enzyme activity | inhibitor | – | 23.5 nM | remaining activity | 33% |
| Cc1c[nH]c2nccc(Oc3c(F)cc(Nc4cc(Cl)nc(N)n4)cc3F)c12 | cell-free assay | – | competition with immobilised ligand | 0.1 µM | remaining binding | 90% |
| Nc1nc(Nc2ccc(S(N)(=O)=O)cc2)nn1C(=O)c1c(F)cccc1F | cell-free assay | – | – | 0.5 µM | remaining signal | 95.9% |
| Cc1ncc(C(=O)Nc2ccc(CN3CCN(C)CC3)c(C(F)(F)F)c2)cc1C#Cc1cnc2cccnn12 | enzyme activity | inhibitor | – | 0.123 µM | inhibition | 51% |
| C=CC(=O)Nc1cc(Nc2nccc(Nc3cc(Cl)c(F)cc3C(C)(C)O)n2)c(OC)cc1N1CC[C@@H](N(C)C)C1 | enzyme activity | inhibitor | – | 1 µM | inhibition | 67% |
| CC(=O)N1CCC(c2ccc(C(=O)NC3=NCCN3)cc2C(F)(F)F)CC1 | cell-free assay | – | competition with immobilised ligand | 1 µM | remaining binding | 100% |
